Results as given in ChEMBL document CHEMBL1126207, “Base-catalyzed isomerization of retinoic acid. Synthesis and differentiation-inducing activities of 14-alkylated all-trans-, 13-cis-, and 20,14-retro-retinoic acids” (1992).
The source made the active and inactive calls. No cut-off for these calls is given here.

Experiments:
HL-60 [1] = assay: Concentration required for 50% inhibition of differentiation-inducing activity against human promyelocytic leukemia cell line HL-60; IA is inactive; format: functional, cell-based
Summary of the method: (§1)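 HL-60 cells kept in suspension in RPMI1640 with 5% FCS plus penicillin G/streptomycin, 37 °C, 5% CO2. Seeded near 8 × 10^4 cells/mL, compound added from 0.2 mM ethanol stock (final ethanol below 0.5%), 4-day incubation. Differentiation by NBT reduction (20 min, 37 °C, 0.2% NBT with TPA), formazan-positive cells counted on ≥200 cells; ED50 taken from NBT data; retinoic acid run concurrently.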

HL-60 [2] = assay: Concentration required for 50% inhibition of differentiation-inducing activity against human promyelocytic leukemia cell line HL-60; format: functional; settings: read-out: ED50 (the source's name); summary of the method: as §1

| SMILES | ED50 (HL-60 [1]) | EC50 (HL-60 [2]) [nM] |
| --- | --- | --- |
| CC1=C(/C=C/C(C)=C/C=C/C(C)=C(/C(=O)O)C(C)C)C(C)(C)CCC1 | inactive | – |
| CC1=C(/C=C/C(C)=C/C=C/C(C)=C(\C(=O)O)C(C)C)C(C)(C)CCC1 | inactive | – |
| C=C(/C=C/C=C(C)/C=C/C1=C(C)CCCC1(C)C)CC(=O)O | – | 52 |
| CC1=C(/C=C/C(C)=C/C=C/C(C)=C(\C)C(=O)O)C(C)(C)CCC1 | – | 13 |
| CC1=C(/C=C/C(C)=C/C=C/C(C)=C(/C)C(=O)O)C(C)(C)CCC1 | – | 63 |
| C=C(/C=C/C=C(C)/C=C/C1=C(C)CCCC1(C)C)C(C)C(=O)O (stereo not given) | – | 55.1 |
| CC1=C(/C=C/C(C)=C/C=C/C(C)=C\C(=O)O)C(C)(C)CCC1 [ISOTRETINOIN] | – | 5.9 |
| CC\C(C(=O)O)=C(C)/C=C/C=C(C)/C=C/C1=C(C)CCCC1(C)C | – | 680 |
| C=C(/C=C/C=C(C)/C=C/C1=C(C)CCCC1(C)C)C(C)(C)C(=O)O | – | > 1000 |
| CC1=C(/C=C/C(C)=C/C=C/C(C)=C/C(=O)O)C(C)(C)CCC1 [TRETINOIN] | – | 2.4 |
